# hERG protect – hERG rescue from dofetilide block, primary screen, cell-based, CHO-hERG, FluxOR thallium flux, dofetilide IC70 | Voltage-gated inwardly rectifying potassium channel KCNH2 (Homo sapiens), Q12809 | dofetilide IC70 present | activation (rescue from dofetilide block), less the hit threshold, % at 10 µM | actives 0.51% (n = 310,000);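 active = activation above the mean of controls blocked by dofetilide plus 5 SD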;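 also: thallium influx through hERG after potassium depolarization seen as dye fluorescence rise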
# KCNQ1 block – inhibitors of human KCNQ1 channel, primary screen, cell-based, thallium flux, high-throughput; Potassium voltage-gated channel subfamily KQT member 1 (Homo sapiens), P51787; CHO-K1 KCNQ1, FluxOR thallium flux fluorescence; hits give high values; B-score at 10 µM; actives 1.3% (n = 310,000); AID 2642, 2010;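 active = compounds whose thallium flux B-score, printed positive for inhibition, exceeds three library SD while starting fluorescence stays within three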;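 also: channel opened by potassium depolarization with thallium stimulus after 20 min compound exposure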
# Target sequence (P51787 whole entry, looked up): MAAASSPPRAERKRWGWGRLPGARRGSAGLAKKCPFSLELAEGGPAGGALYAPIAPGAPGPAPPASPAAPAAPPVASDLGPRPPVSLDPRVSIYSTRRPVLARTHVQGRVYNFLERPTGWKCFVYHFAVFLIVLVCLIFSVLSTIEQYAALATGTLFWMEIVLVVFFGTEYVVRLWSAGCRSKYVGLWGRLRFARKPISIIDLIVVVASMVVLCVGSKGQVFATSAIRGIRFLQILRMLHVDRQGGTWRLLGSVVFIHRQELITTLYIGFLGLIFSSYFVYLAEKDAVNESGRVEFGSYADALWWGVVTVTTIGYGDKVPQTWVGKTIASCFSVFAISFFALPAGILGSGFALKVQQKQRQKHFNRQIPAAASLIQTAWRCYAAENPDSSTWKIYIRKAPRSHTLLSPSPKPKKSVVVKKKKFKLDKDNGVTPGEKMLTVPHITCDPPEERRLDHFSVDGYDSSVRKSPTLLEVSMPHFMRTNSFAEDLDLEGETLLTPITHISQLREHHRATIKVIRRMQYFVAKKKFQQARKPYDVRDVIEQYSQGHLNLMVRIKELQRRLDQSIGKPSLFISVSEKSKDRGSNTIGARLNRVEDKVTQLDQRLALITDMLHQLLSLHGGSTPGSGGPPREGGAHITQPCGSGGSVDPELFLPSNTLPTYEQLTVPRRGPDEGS
# Kir21 inh – inhibitors of mouse Kir2.1 inward-rectifier potassium channel; HEK293-Kir2.1, FluxOR thallium flux fluorescence; hits give low values; B-score at 10 µM; actives 0.85% (n = 310,000); AID 1672, 2009;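 active = fluorescence ratio B-score at or below minus 3 SD of library scores, with starting-brightness B-score within 2 SD, cut at about -4.2 in these data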;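 also: channel flux triggered by added potassium and thallium sulfate stimulus; B-score of peak minus minimum fluorescence over baseline after thallium stimulus; more negative B-score means stronger Kir2.1 block with less thallium influx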
# KCNK9 inh-1 – KCNK9 potassium channel inhibitors, primary screen, HEK293 cells, thallium flux; FluxOR thallium flux fluorescence; hits give low values; AID 488922, 2010; actives 1.2% (n = 310,000); B-score at 10 µM; Potassium channel subfamily K member 9 (Homo sapiens), Q9NPC2;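 active = ratio B-score over 3 SD below the library mean, with starting fluorescence within 5 SD of its mean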;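 also: negative B-score means less thallium flux so channel inhibition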
# KCNK3 inh – human KCNK3 channel inhibitors, primary screen, CHO cells, FluxOR thallium flux, B-score; Potassium channel subfamily K member 3 (Homo sapiens), O14649; FluxOR fluorescence; hits give low values; B-score at 10 µM; actives 0.84% (n = 340,000); AID 602410, 2012;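 active = B-score under library mean minus 4 SD, starting fluorescence ratio at most library mean plus 5 SD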;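 also: more negative B-score means stronger inhibition of thallium flux through KCNK3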
# KCNQ1 pot – potentiators or activators of KCNQ1 channel, primary screen, cell-based, thallium flux, high-throughput; Potassium voltage-gated channel subfamily KQT member 1 (Homo sapiens), P51787; CHO-K1 KCNQ1, thallium flux FluxOR fluorescence; hits give high values; B-score at 10 µM; actives 0.35% (n = 310,000);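 active = fluorescence ratio B-score, a plate-corrected score, at least three library SD, with initial intensity B-score within 5 SD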
#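 assay system = CHO-K1 cells stably expressing KCNQ1 | medium = assay buffer, equal DMSO in all wells | timing = 37 °C overnight plating, 90-min dark dye load, 20-min compound pretreatment | measured by = kinetic FluxOR thallium fluorescence, 10-s 1-Hz baseline, 110-s post-stimulus read | measure = fluorescence change relative to baseline, converted to B score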
# hERG ctr – hERG channel inhibition, counter-screen for Kir2.1 inhibitor project, cell-based, thallium flux; actives 20% (n = 320); inhibition, % at 10 µM; hERG-expressing cells; shares compounds with Kir21 inh;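 also: host cells are CHO cells stably expressing hERG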
# KCNK9 inh-2 – KCNK9 channel inhibition, selectivity assay for Kir2.1 inhibitor project, cell-based; shares compounds with Kir21 inh; KCNK9-expressing cells, ion flux inhibition; inhibition, % at 10 µM; actives 5% (n = 320); AID 2329, 2010
# Kir2-1 patch inh – mouse Kir2.1 channel blockers, Kir2.1 inhibitor project, cell-based, secondary, automated electrophysiology; actives 71% (n = 320); AID 463252, 2010; shares compounds with Kir21 inh; inhibition, % at 25 µM; Kir2.1 cells, automated patch-clamp current inhibition
# * = called active by the depositor; i = inactive; x = no result given. Hits are enriched below; roughly 3.8% of the tested compounds scored in any of these assays. Unless noted, no rule for the calls is given here.
SMILES,hERG protect,KCNQ1 block,Kir21 inh,KCNK9 inh-1,KCNK3 inh,KCNQ1 pot,hERG ctr,KCNK9 inh-2,Kir2-1 patch inh
C/C=C/c1ccc(OCCCCN(C)Cc2ccccc2)c(OC)c1,-11.6,i,-9.87*,i,i,i,62.0%*,i,45.7%*
COCCn1c(SCC(=O)c2ccccc2)nc2ccccc2c1=O,-6.2,i,1.49,i,i,i,x,x,x
CC(Oc1ccccc1)C(=O)N=C1SC2CS(=O)(=O)CC2N1Cc1ccccc1 (configuration not stated),-12.0,i,1.18,i,i,i,x,x,x
CC(CCCN(C)C)C(Cc1ccccc1)c1ccccc1 (configuration not stated),-13.3,i,-6.37*,i,i,i,i,i,4.0%*
CCC(Cc1ccccc1)NC(=O)C1CCN(S(=O)(=O)c2ccc3c(c2)CC(C)N3C(C)=O)CC1 (configuration not stated),-16.0,i,-2.08,i,i,i,x,x,x
COc1ccc(CCC(C)NCc2cccc(Br)c2)cc1 (configuration not stated),-11.4,i,-11.3*,i,i,i,i,i,53.5%*
OCc1ccccc1OCCCN1CCC(Cc2ccccc2)CC1,-12.2,i,0.79,i,i,i,x,x,x
O=C(O)Cc1cn(Cc2cccc(Cl)c2)c2ccccc12,-8.5,i,-0.29,i,i,i,x,x,x
CCOC(=O)C1CCN(Cc2c(O)ccc3ccccc23)CC1,-11.0,i,-7.63*,i,i,i,i,i,4.0%*
CC[n+]1c(C)sc2sc3ccccc3c21,-21.4,i,-0.02,i,x,i,x,x,x
C#CC(CO)N(CCN(Cc1ccccc1)C(C#C)CO)Cc1ccccc1 (configuration not stated),-4.5,i,-11.2*,i,i,i,i,i,3.9%*
OCc1cc(C(O)CNCCCCCCOCCCCc2ccccc2)ccc1O (configuration not stated),-9.9,i,-5.3*,i,i,i,i,i,22.7%*
COc1cc(NS(=O)(=O)c2ccc(Nc3nc(-c4ccccc4)cs3)cc2)nc(OC)n1,-4.3,i,3.56,i,i,i,i,i,i
O=C(NC1CCN(C(=S)Nc2ccc(F)cc2)CC1)c1ccco1,-6.0,i,1.42,i,i,i,x,x,x
CCOCc1cn(CC(=O)c2ccc([N+](=O)[O-])cc2)c(C)nc1=N,-6.3,i,3.15,i,i,i,i,i,i
CCN1CCN(CC(=O)n2c3c(c4ccccc42)CC(C)CC3)CC1 (configuration not stated),-7.4,i,-1.31,i,i,i,x,x,x
O=C(NC1CCCCC1)C(c1cccs1)N(C(=O)Cc1c[nH]c2ccccc12)c1ccc(F)cc1 (configuration not stated),-9.4,i,0.41,i,i,i,x,x,x
Cc1cccc(NC(=O)c2cccc(S(=O)(=O)NCc3ccccc3)c2)n1,-4.3,i,-1.26,i,i,i,x,x,x
N#Cc1cccc(NC(=O)CCNS(=O)(=O)c2ccc3[nH]c(=O)oc3c2)c1,-5.6,i,-1.57,i,i,i,x,x,x
Nc1nc(C2CC2)c(Sc2sc(N)nc2C2CC2)s1,-7.9,i,-8.2*,i,i,i,i,i,6.1%*
CC1(c2ccc3c(c2)OCO3)NC(=O)N(CC(=O)Nc2ccccc2[N+](=O)[O-])C1=O (configuration not stated),x,x,x,x,i,x,x,x,x
CCN(c1ccccc1)S(=O)(=O)c1ccc(F)cc1,-5.8,i,-6.17*,i,i,i,i,i,37.1%*
COc1ccc2ccccc2c1CNCc1ccc(C)cc1,-3.8,i,-9.11*,i,i,i,i,i,40.7%*
CCCCN1CCc2c1nc1ccc(Br)cc1c2N,-25.2,i,-11.2*,i,i,i,i,i,12.5%*
Cc1cccn2c(=O)c3cc(S(=O)(=O)c4ccc(Br)cc4)c(=N)n(C4CCCC4)c3nc12,-11.2,i,1.13,i,i,i,i,i,i
SMILES,hERG protect,KCNQ1 block,Kir21 inh,KCNK9 inh-1,KCNK3 inh,KCNQ1 pot,hERG ctr,KCNK9 inh-2,Kir2-1 patch inh
Cc1ccc2nc(Cl)c(CNCc3ccccc3)cc2c1,-9.2,i,-11.7*,i,i,i,i,i,i
O=C(Cc1ccc(Cl)cc1)Nc1cccc(-c2nnc(-c3ccco3)o2)c1,-0.7,i,-0.35,i,i,i,x,x,x
O=C(NCCc1ccc(Cl)cc1)C1(c2ccccc2)CC1,-10.8,i,-9.5*,i,i,i,i,i,44.3%*
CC(C)(C)CC(C)(C)SSc1n[nH]c(=S)s1,x,x,x,x,i,x,x,x,x
CCCCN1C(=O)C(=Nc2cccc3cnccc23)c2ccccc21,-13.7,i,-7.46*,-7.18*,i,i,i,i,i
O=C(CN1C(=O)S/C(=C\C=C\c2ccccc2)C1=O)Nc1cccc(O)c1,-6.5,i,0.22,i,i,i,x,x,x
Cc1cc(C(=O)NCC(c2ccco2)N2CCCC2)c2ccccc2n1 (configuration not stated),x,x,x,x,i,x,x,x,x
Cc1ccc(S(=O)(=O)CCCS(=O)(=O)c2ccc(C)cc2)cc1,-10.2,i,-5.72*,i,i,i,i,i,17.3%*
Cc1c(NC(=O)COC(=O)c2ccc(Br)o2)c(=O)n(-c2ccccc2)n1C,-8.8,i,1.76,i,i,i,i,i,i
CN(C)CCOCCOc1ccc(Cl)cc1C(C)(C)C,-5.8,i,-6.05*,i,i,i,47.0%*,i,36.9%*
Cc1ncc(CO)c(/C=N/NC(=O)c2ccccc2Br)c1O,-6.6,i,0.01,i,i,i,x,x,x
COc1ccccc1-c1c(-c2ccc(OCC(=O)NN)cc2O)n[nH]c1C(F)(F)F,-4.4,i,0.44,i,i,i,x,x,x
Cc1ccc(O)c(CNCCNCc2cc(C)ccc2O)c1,-3.5,i,-6.13*,i,i,i,i,i,51.1%*
CCCCNC(=S)N(CCCN(C)C)Cc1cc2cc3c(cc2[nH]c1=O)OCO3,-9.4,i,-1.5,i,i,i,x,x,x

# High-throughput results (PubChem BioAssay)
